Reference: ChEMBL document CHEMBL4823302, “Evaluation of γ-carboline-phenothiazine conjugates as simultaneous NMDA receptor blockers and cholinesterase inhibitors” (Bioorg Med Chem, 2021)

Key:
[1] = target: Glutamate NMDA receptor; GRIN1/GRIN2B (Homo sapiens, UniProt Q05586+Q13224); assay: Inhibition of human GluN1-1a/NR2B receptor expressed in transgenic mouse fibroblast cells assessed as inhibition of L-glutamate-induced excitotoxicity by measuring LDH activity by cell based assay
Procedure, shortened: (§1)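 Stably transfected mouse fibroblasts expressing human GluN1-1a/2A or GluN1-1a/2B receptors; excitotoxicity induced with 10 μM L-glutamate plus 10 μM glycine and quantified as LDH activity in medium. Agonists without antagonist defined 100%; agonists plus 100 μM ketamine defined 0%. IC50 ± SD from at least three independent experiments.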

Cholinesterase = Cholinesterase (Equus caballus, UniProt P81908); assay: Inhibition of recombinant equine BChE by Ellman's method
[2] = target: T1, Glutamate NMDA receptor; GRIN1/GRIN2A (Homo sapiens, UniProt Q05586+Q12879); assay: Inhibition of human GluN1-1a/NR2A receptor expressed in transgenic mouse fibroblast cells assessed as inhibition of L-glutamate-induced excitotoxicity by measuring LDH activity by cell based assay; procedure, shortened: as §1
Acetylcholinesterase [3] = target: T2, Acetylcholinesterase (Homo sapiens, UniProt P22303); assay: Inhibition of recombinant human AChE expressed in HEK293 cells by Ellman's method; assay type: cell-based
[4] = Solubility of the compound at >= 50 uM; assay type: physicochemical
[5] = system: Glutamate NMDA receptor GRIN1/GRIN2B (Homo sapiens); assay: Inhibition of human GluN1-1a/NR2B receptor expressed in transgenic mouse fibroblast cells assessed as inhibition of L-glutamate-induced excitotoxicity at 20 uM by measuring LDH activity by cell based assay
[6] = target: T1, Glutamate NMDA receptor; GRIN1/GRIN2A; assay: Inhibition of human GluN1-1a/NR2A receptor expressed in transgenic mouse fibroblast cells assessed as inhibition of L-glutamate-induced excitotoxicity at 50 uM by measuring LDH activity by cell based assay
Procedure, shortened: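 Mouse fibroblasts stably expressing human GluN1-1a/2A or GluN1-1a/2B receptors were exposed to 10 μM L-glutamate plus glycine with test agent. Excitotoxicity was read as LDH activity in the medium. Agonists alone defined 100%; agonists plus 100 μM ketamine defined 0%. Percent inhibition at the single test concentration came from at least three independent experiments.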

Acetylcholinesterase [7] = target: T2, Acetylcholinesterase; assay: Inhibition of recombinant human AChE expressed in HEK293 cells at 50 uM by Ellman's method relative to control; assay type: cell-based

T2 sequence (P22303 whole entry): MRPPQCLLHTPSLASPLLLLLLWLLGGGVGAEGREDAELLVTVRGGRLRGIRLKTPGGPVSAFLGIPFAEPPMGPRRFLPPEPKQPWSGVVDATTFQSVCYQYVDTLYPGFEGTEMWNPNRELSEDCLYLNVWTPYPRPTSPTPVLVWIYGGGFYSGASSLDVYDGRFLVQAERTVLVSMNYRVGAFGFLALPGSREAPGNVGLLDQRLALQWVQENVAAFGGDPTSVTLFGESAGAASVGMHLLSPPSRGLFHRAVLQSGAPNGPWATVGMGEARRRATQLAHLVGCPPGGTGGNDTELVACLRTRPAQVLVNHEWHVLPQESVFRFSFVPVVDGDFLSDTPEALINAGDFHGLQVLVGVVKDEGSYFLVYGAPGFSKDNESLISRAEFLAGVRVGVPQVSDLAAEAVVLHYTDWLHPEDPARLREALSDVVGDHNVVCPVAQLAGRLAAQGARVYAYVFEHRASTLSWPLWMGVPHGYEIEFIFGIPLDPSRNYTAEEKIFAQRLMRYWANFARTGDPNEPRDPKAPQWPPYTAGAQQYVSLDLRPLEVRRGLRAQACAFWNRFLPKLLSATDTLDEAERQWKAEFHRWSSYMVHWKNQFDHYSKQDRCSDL
Chain of Cholinesterase (P81908 whole entry): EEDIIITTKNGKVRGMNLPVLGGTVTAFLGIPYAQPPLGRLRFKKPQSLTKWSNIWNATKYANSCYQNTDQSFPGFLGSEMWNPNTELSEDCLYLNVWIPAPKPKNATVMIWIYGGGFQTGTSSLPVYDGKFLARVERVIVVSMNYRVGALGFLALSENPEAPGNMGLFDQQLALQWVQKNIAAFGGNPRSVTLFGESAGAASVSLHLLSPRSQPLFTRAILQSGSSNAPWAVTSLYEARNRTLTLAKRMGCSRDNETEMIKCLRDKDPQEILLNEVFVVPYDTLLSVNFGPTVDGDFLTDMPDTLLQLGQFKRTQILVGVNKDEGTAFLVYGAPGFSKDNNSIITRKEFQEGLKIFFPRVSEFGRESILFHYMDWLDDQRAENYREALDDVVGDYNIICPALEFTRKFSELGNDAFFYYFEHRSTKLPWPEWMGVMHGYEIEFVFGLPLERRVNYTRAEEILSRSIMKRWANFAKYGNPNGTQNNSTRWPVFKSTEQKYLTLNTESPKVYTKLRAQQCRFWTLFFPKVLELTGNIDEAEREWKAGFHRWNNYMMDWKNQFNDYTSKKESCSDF
Chain of Glutamate NMDA receptor; GRIN1/GRIN2B (Q13224 whole entry, looked up, other chains not shown): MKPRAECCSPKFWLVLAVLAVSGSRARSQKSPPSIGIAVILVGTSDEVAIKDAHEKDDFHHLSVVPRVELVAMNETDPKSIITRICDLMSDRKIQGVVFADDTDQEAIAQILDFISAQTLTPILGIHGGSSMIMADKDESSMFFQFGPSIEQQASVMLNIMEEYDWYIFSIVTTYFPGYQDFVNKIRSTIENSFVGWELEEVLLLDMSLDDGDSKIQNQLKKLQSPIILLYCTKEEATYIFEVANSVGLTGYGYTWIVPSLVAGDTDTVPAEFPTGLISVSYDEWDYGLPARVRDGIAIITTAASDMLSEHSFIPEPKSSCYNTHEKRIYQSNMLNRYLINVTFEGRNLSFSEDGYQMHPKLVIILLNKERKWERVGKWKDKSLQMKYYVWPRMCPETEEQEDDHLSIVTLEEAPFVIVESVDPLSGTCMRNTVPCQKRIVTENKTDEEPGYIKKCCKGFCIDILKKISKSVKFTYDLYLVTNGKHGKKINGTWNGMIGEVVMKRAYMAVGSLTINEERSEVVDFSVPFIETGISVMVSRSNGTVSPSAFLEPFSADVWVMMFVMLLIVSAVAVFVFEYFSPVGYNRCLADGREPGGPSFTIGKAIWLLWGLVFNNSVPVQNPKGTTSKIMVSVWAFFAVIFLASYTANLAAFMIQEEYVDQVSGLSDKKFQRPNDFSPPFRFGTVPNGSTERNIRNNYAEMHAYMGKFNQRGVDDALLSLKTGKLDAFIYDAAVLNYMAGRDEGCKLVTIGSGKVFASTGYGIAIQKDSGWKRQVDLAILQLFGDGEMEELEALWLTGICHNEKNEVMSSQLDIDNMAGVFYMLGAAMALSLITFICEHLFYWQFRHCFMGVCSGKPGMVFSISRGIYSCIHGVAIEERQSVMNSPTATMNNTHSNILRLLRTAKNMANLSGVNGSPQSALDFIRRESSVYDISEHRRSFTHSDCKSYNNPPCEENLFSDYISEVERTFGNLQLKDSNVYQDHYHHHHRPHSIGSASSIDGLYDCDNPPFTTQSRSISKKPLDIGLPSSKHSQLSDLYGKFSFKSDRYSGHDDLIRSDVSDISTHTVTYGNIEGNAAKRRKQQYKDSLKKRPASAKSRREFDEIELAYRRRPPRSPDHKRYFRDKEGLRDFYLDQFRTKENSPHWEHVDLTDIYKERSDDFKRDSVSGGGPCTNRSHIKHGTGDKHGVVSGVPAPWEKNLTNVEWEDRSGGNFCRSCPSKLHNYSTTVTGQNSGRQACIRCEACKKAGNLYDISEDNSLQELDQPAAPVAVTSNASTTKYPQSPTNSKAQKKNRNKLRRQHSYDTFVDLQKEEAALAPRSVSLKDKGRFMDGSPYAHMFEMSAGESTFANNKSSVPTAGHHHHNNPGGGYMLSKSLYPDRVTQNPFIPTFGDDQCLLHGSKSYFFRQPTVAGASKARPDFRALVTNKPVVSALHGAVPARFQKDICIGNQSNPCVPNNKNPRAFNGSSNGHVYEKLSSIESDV

Row | Structure (SMILES) | IC50 [1] | IC50 (Cholinesterase) | IC50 [2] | IC50 (Acetylcholinesterase [3]) | solubility [4] | inhibition [5] | inhibition [6] | inhibition (Acetylcholinesterase [7])
1 | C[n+]1ccc2c(c1)c1ccccc1n2CCC(=O)N1c2ccccc2Sc2ccccc21 | 1.4 µM | 0.041 µM | 2.4 µM | 2.2 µM | – | – | – | –
2 | COc1ccc2[nH]c3cc[n+](C)cc3c2c1.[I-] | – | 9.8 µM | – | 14.7 µM | Insoluble | < 50% | < 50% | –
3 | COc1cc2c(cc1OC)C(=O)C(CC1CCN(Cc3ccccc3)CC1)C2 (stereo not given) | – | – | – | – | – | – | < 50% | –
4 | Cc1ccc2c(c1)c1cnccc1n2CCC(=O)N1c2ccccc2Sc2ccccc21 | 1.5 µM | 0.016 µM | 1.3 µM | 0.51 µM | – | – | – | –
5 | O=C(CCn1c2ccccc2c2c[n+](Cc3ccccc3)ccc21)N1c2ccccc2Sc2ccccc21 | 0.9 µM | 0.011 µM | 1 µM | 2.2 µM | – | – | – | –
6 | CN1CCc2[nH]c3ccccc3c2C1 | – | 6.5 µM | – | – | Insoluble | < 50% | < 50% | < 50%
7 | COc1ccc2[nH]c3c(c2c1)CN(Cc1ccccc1)CC3 | – | 6.3 µM | – | 52.7 µM | Insoluble | < 50% | < 50% | –
8 | C[n+]1ccc2c(c1)c1cc(F)ccc1n2CCC(=O)N1c2ccccc2Sc2ccccc21 | 2.1 µM | 0.032 µM | 3 µM | 2.6 µM | – | – | – | –
9 | c1ccc2c(c1)[nH]c1ccncc12 | – | 1.2 µM | – | 21.4 µM | Insoluble | – | < 50% | –
10 | c1ccc2c(c1)c1cnccc1n2CCCCCCCCCn1c2ccccc2c2cnccc21 | – | – | – | 0.08 µM | – | < 50% | < 50% | –
11 | Fc1ccc2[nH]c3ccncc3c2c1 | – | 0.55 µM | – | 11.4 µM | Insoluble | < 50% | < 50% | –
12 | CN1CCc2c(c3ccccc3n2CCC(=O)N2c3ccccc3Sc3ccccc32)C1 | – | 0.17 µM | – | 7.8 µM | Insoluble | < 50% | < 50% | –
13 | Cc1ccc2[nH]c3c(c2c1)CN(Cc1ccccc1)CC3 | – | 1.4 µM | – | 35.1 µM | Insoluble | < 50% | < 50% | –
14 | COc1ccc2c(c1)c1c[n+](C)ccc1n2CCC(=O)N1c2ccccc2Sc2ccccc21 | 0.2 µM | 0.041 µM | 0.4 µM | 5.3 µM | – | – | – | –
15 | CN1CCc2c(c3ccccc3n2CCCCCCCCCn2c3c(c4ccccc42)CN(C)CC3)C1 | – | – | – | – | – | < 50% | < 50% | –
